The nature of series [1]: melting temperature; fluorescence melt of hairpins on a sequencing array, two-state fit, raised by 9.35 °C to match UV melts. To be noted: sodium 0.088 M. Put shortly:
(§1)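 Cy3 fluorescence of library hairpins on a sequenced MiSeq flow cell, with annealed Cy3 and quencher oligos, was imaged in 50 mM Na-HEPES pH 8.0, 25 mM NaCl in 2.5 °C steps up to 60 °C. Signals were normalised to pre-quench Cy3 and to control variants. Melting temperature and folding enthalpy came from bootstrapped two-state fits, inverse-variance combined over four replicates. Fitted temperatures were raised by 9.35 °C to match UV melts.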

Series [2] in a line: folding enthalpy; higher = less favourable; fluorescence melt of hairpins on a sequencing array, two-state fit. The note with it: sodium 0.088 M. Put shortly: as §1

Consider GATCAACAATTTGATC ((((((....)))))), for which the Tm in series [1] worked out at 38 °C. The folding enthalpy in series [2] is -26.8 kcal/mol.
In the same order, the values of GATCAACCAATTGATC ((((((....)))))) are 39 °C and -32.7 kcal/mol.
Consider GATCAACCATTGATC ((((((...)))))), for which the Tm in series [1] came out at 38.8 °C. In addition, the folding enthalpy in series [2] is -29 kcal/mol.
In the same order, the values of GATCAACCTCTTGATC ((((((....)))))) are 43.5 °C and -30.3 kcal/mol.
As to GATCAACGAATTGATC ((((((....)))))), in series [1], the Tm worked out at 38.5 °C. The folding enthalpy in series [2] was -25.8 kcal/mol.
With GATCAACGGCTTGATC ((((((....)))))), the Tm in series [1] turned out to be 42.4 °C. Further, the folding enthalpy in series [2] was -28.7 kcal/mol.
In the case of GATCAACTCCTTGATC ((((((....)))))), the Tm in series [1] was 44.2 °C. For the same sequence, the folding enthalpy in series [2] is -36.6 kcal/mol.
As to GATCAACTCGTTGATC ((((((....)))))), the Tm in series [1] amounted to 57.5 °C. In series [2], the folding enthalpy was -42.6 kcal/mol.
For the sequence GATCAACTGTTTGATC ((((((....)))))), the Tm in series [1] is 43.2 °C. Also, the folding enthalpy in series [2] is -32.3 kcal/mol.
Take GATCAACTTGTTGATC ((((((....)))))): the Tm in series [1] turned out to be 60.5 °C. For the same sequence, the folding enthalpy in series [2] was -51.7 kcal/mol.
Regarding GATCAAGAATTGATC ((((((...)))))), the Tm in series [1] is 51.9 °C. The folding enthalpy in series [2] is -34.6 kcal/mol.
For the sequence GATCAAGACATTGATC ((((((....)))))), the Tm in series [1] amounted to 50.1 °C. Moreover, in series [2], the folding enthalpy is -38.8 kcal/mol.
Taken in the same sequence, the figures for GATCAAGCCCTTGATC ((((((....)))))) were 49.4 °C and -49.1 kcal/mol.
For the sequence GATCAAGCGGTTGATC ((((((....)))))), the Tm in series [1] is 46.5 °C. Besides, in series [2], the folding enthalpy was -38.1 kcal/mol.
For the sequence GATCAAGCTTTTGATC ((((((....)))))), in series [1], the Tm was 44.5 °C. Moreover, the folding enthalpy in series [2] was -34.8 kcal/mol.
In the case of GATCAAGGACTTGATC ((((((....)))))), the Tm in series [1] stood at 50.7 °C. Moreover, the folding enthalpy in series [2] is -40 kcal/mol.
On to GATCAAGGATTGATC ((((((...)))))), for which the Tm in series [1] was found to be 49.8 °C. Further, in series [2], the folding enthalpy is -38.8 kcal/mol.
For GATCAAGGGCTTGATC ((((((....)))))), the Tm in series [1] came to 46.7 °C. The folding enthalpy in series [2] was -34.6 kcal/mol.
For GATCAAGGGTTGATC ((((((...)))))), the Tm in series [1] amounted to 40.3 °C. For the same sequence, in series [2], the folding enthalpy is -24 kcal/mol.
In the case of GATCAAGTAATTGATC ((((((....)))))), the Tm in series [1] is 50 °C. In addition, the folding enthalpy in series [2] is -32.1 kcal/mol.
Turning to GATCAAGTATTGATC ((((((...)))))), the Tm in series [1] is 51.8 °C. For the same sequence, the folding enthalpy in series [2] is -43.4 kcal/mol.
In the same order, the values of GATCAAGTGGTTGATC ((((((....)))))) are 41.9 °C and -27.6 kcal/mol.
As to GATCAAGTTTTTGATC ((((((....)))))), in series [1], the Tm was 45.5 °C. Further, in series [2], the folding enthalpy is -36 kcal/mol.
In the same order, the values of GATCAATCAGTTGATC ((((((....)))))) are 44.4 °C and -29.6 kcal/mol.
Consider GATCAATCATTTGATC ((((((....)))))), for which the Tm in series [1] came to 45.5 °C. For the same sequence, the folding enthalpy in series [2] was -37.3 kcal/mol.
In the case of GATCAATCCTTGATC ((((((...)))))), in series [1], the Tm stood at 44 °C. Moreover, the folding enthalpy in series [2] is -28.7 kcal/mol.
Regarding GATCAATCGTTTGATC ((((((....)))))), the Tm in series [1] amounted to 45.7 °C. The folding enthalpy in series [2] is -33.8 kcal/mol.
For GATCAATCTATTGATC ((((((....)))))), in series [1], the Tm came out at 49.8 °C. For the same sequence, the folding enthalpy in series [2] was -43.2 kcal/mol.
In the case of GATCAATCTGTTGATC ((((((....)))))), the Tm in series [1] was found to be 45.6 °C. For the same sequence, in series [2], the folding enthalpy is -35.1 kcal/mol.
In the case of GATCAATGACTTGATC ((((((....)))))), the Tm in series [1] came to 39.7 °C. Further, the folding enthalpy in series [2] is -29.1 kcal/mol.
With GATCAATGCCTTGATC ((((((....)))))), the Tm in series [1] worked out at 45.3 °C. Also, the folding enthalpy in series [2] is -26.2 kcal/mol.
As for GATCAATGGGTTGATC ((((((....)))))), the Tm in series [1] was found to be 48.3 °C. Besides, in series [2], the folding enthalpy is -35.5 kcal/mol.
GATCAATTCCTTGATC ((((((....)))))): the Tm in series [1] stood at 45.4 °C. The folding enthalpy in series [2] is -35.3 kcal/mol.
Consider GATCAATTTGTTGATC ((((((....)))))), for which, in series [1], the Tm worked out at 47.3 °C. The folding enthalpy in series [2] is -35.6 kcal/mol.
For GATCACAACCGTGATC ((((((....)))))), the Tm in series [1] stood at 57.2 °C. In addition, the folding enthalpy in series [2] is -39.2 kcal/mol.
With GATCACAATGTGATC ((((((...)))))), the Tm in series [1] was determined as 55.6 °C. Further, in series [2], the folding enthalpy was -36.8 kcal/mol.
For the sequence GATCACAATTGTGATC ((((((....)))))), in series [1], the Tm amounted to 56.1 °C. The folding enthalpy in series [2] was -41.6 kcal/mol.
Regarding GATCACACTAGTGATC ((((((....)))))), in series [1], the Tm turned out to be 58.8 °C. Besides, in series [2], the folding enthalpy was -43.4 kcal/mol.
Regarding GATCACAGACGTGATC ((((((....)))))), the Tm in series [1] amounted to 57 °C. Further, the folding enthalpy in series [2] is -37 kcal/mol.
Consider GATCACAGATGTGATC ((((((....)))))), for which the Tm in series [1] worked out at 56.8 °C. Also, the folding enthalpy in series [2] was -37.8 kcal/mol.
As to GATCACAGCGTGATC ((((((...)))))), the Tm in series [1] was 61.9 °C. Further, the folding enthalpy in series [2] was -42 kcal/mol.
With GATCACAGGCGTGATC ((((((....)))))), the Tm in series [1] was 57.3 °C. In series [2], the folding enthalpy was -36 kcal/mol.
In the case of GATCACAGGTGTGATC ((((((....)))))), in series [1], the Tm worked out at 59.9 °C. Also, the folding enthalpy in series [2] is -36.4 kcal/mol.
Regarding GATCACAGTGGTGATC ((((((....)))))), in series [1], the Tm turned out to be 56.5 °C. Moreover, the folding enthalpy in series [2] is -50 kcal/mol.
As for GATCACATATGTGATC ((((((....)))))), in series [1], the Tm came out at 58.9 °C. For the same sequence, in series [2], the folding enthalpy is -41.9 kcal/mol.
Take GATCACATCAGTGATC ((((((....)))))): the Tm in series [1] is 58.4 °C. The folding enthalpy in series [2] was -42.1 kcal/mol.
Taken in the same sequence, the figures for GATCACATCCGTGATC ((((((....)))))) were 56.6 °C and -46 kcal/mol.
For GATCACATTGTGATC ((((((...)))))), the Tm in series [1] was found to be 57.9 °C. Further, the folding enthalpy in series [2] was -33.7 kcal/mol.
Taken in the same sequence, the figures for GATCACCAACGTGATC ((((((....)))))) were 53.8 °C and -41.6 kcal/mol.
Taken in the same sequence, the figures for GATCACCAAGGTGATC ((((((....)))))) were 60 °C and -43.3 kcal/mol.
Taken in the same sequence, the figures for GATCACCACAGTGATC ((((((....)))))) were 57.4 °C and -40.4 kcal/mol.
Consider GATCACCATCGTGATC ((((((....)))))), for which the Tm in series [1] stood at 54.5 °C. In addition, in series [2], the folding enthalpy is -31.8 kcal/mol.
Turning to GATCACCATTGTGATC ((((((....)))))), the Tm in series [1] turned out to be 56.3 °C. In series [2], the folding enthalpy was -39.2 kcal/mol.
Taken in the same sequence, the figures for GATCACCCAGGTGATC ((((((....)))))) were 61.6 °C and -35.7 kcal/mol.
With GATCACCCTGTGATC ((((((...)))))), the Tm in series [1] is 59.3 °C. Besides, in series [2], the folding enthalpy is -42.3 kcal/mol.
GATCACCGAAAGGTATC (((.(((....)))))): in series [1], the Tm was found to be 34.1 °C. Moreover, the folding enthalpy in series [2] was -15.8 kcal/mol.
In the same order, the values of GATCACCGAAAGGTCATC (((.(((....))).))) are 32.5 °C and -16.8 kcal/mol.
